From article PMC13435124 (The FASEB Journal, 2026)

How the values were obtained:
[1] = test system: AKT/GSK3β signaling in N2a-APPswe cells; experiment: AKT and GSK3β phosphorylation, western blot; assay type: cell-based, mouse; conditions: 250 μM, 30 min
Method in brief: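 Murine N2a-APPswe cells exposed to test compound at 250 μM for 5, 15 or 30 min; basal pAKT in untreated N2a-wt and N2a-APPswe read at 30 min. Protein by BCA; lysates denatured 5 min at 95°C. Membranes blocked 1 h RT in 5% BSA for phospho-proteins, primaries 1:1000 overnight at 4°C, HRP secondaries 1 h RT.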

Nrf2 in N2a-APPswe cells [2] = experiment: Nrf2 cytoplasmatic and nuclear protein levels, western blot; assay type: cell-based, mouse; conditions: 250 μM, 6 h, vs untreated cells
Method in brief: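 N2a-APPswe cells exposed to test compound at 250 μM for 2, 4 and 6 h. Cytoplasmic and nuclear Nrf2 assessed by western blot.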

Nrf2 in N2a-APPswe cells [3] = experiment: Nrf2 activation, Nrf2 Transcription Factor Assay Kit; assay type: cell-based, mouse; conditions: 250 μM
Method in brief: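 N2a-APPswe cells exposed to test compound at 250 μM for 2, 4 and 6 h. Nrf2 activation determined with a commercial kit.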

N2a-APPswe cells = experiment: Nrf2-dependent gene expression; assay type: cell-based, mouse
[4] = test system: HMOX1 in N2a-APPswe cells; experiment: HMOX1 protein levels, western blot; assay type: cell-based, mouse; conditions: 250 μM, 24 h, vs control
Method in brief: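 N2a-APPswe cells treated 24 h with test compound at 250 μM. HMOX1 detected by western blot after milk blocking 1 h RT; anti-HMOX1 1:1000 in 5% BSA/TBS-T overnight at 4°C, then HRP secondary 1 h RT.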

[5] = test system: BV-2 cells exposed to LPS; experiment: Nos2 and Il-1β mRNA in LPS-stimulated microglia, real-time RT-PCR; assay type: cell-based, mouse; conditions: BV-2, 250 μM, LPS 50 ng/mL, 18 h
Method in brief: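 BV-2 cells given test compound at 250 μM, LPS 50 ng/mL added 30 min later, incubated 18 h. Nos2 and Il-1β mRNA measured by real-time RT-PCR. Mean ± SEM of four independent experiments, relative to untreated control.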

[6] = test system: BV-2 cells exposed to LPS; experiment: Nitric oxide production; assay type: cell-based, mouse; conditions: BV-2, 250 μM, LPS 50 ng/mL, 24 h
Method in brief: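 BV-2 microglia given test compound at 250 μM, then LPS 50 ng/mL 30 min later, for 24 h. Nitrite measured in supernatants by Griess assay at 550 nm against a sodium nitrite standard curve. Mean ± SEM of four independent experiments, relative to untreated control.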

N2a-wt cells = experiment: Cell metabolism, Alamar Blue; assay type: cell-based, mouse; conditions: 24 h, Alamar Blue (Figure S1A)
Method in brief: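 Cells exposed 24 h to test compound at 500, 250, 100, 50 or 5 μM, DMSO final up to 0.1% v/v. Resazurin 50 μM in PBS added 3 h before the end. Absorbance read at 570 nm with 620 nm reference. Highest nontoxic concentration chosen from metabolic capacity.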

[7] = test system: Nrf2 activation in KeratinoSens cells; experiment: KeratinoSens reporter gene assay; assay type: cell-based; conditions: 6 h; Iso 250 μM, DMF 50 μM
Method in brief: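 KeratinoSens ARE-luciferase cells (passage ≤22) plated at 1.0 × 10^4 per well in triplicate; after 24 h switched to DMEM with 1% FBS, no geneticin. Wortmannin 500 nM added 1 h before test compound at 250 μM; DMF 50 μM as positive control; DMSO ≤0.1%. After 6 h, Alamar Blue (4 h, 37°C), then luciferase read as fold over DMSO. Three independent experiments in triplicate.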

BACE1 = BACE1 (Homo sapiens, UniProt P56817); experiment: BACE1 activity assay; assay type: biochemical; conditions: cell-free, tested at 50, 100 and 250 μM (Table S1)
BACE1, sequence (P56817 46-457 limits assumed): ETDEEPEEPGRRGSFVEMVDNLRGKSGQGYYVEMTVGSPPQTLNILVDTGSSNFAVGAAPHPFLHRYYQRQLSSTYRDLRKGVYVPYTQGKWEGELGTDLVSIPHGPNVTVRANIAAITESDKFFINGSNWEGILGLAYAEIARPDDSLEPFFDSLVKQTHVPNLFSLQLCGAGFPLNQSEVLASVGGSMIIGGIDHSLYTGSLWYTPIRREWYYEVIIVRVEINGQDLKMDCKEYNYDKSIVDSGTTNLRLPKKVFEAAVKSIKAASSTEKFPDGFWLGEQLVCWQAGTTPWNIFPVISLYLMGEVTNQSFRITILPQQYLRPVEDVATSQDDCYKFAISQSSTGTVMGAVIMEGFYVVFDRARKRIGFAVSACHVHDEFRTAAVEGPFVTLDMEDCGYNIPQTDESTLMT

WT female mice = experiment: Safety: histopathology and serum biochemistry after 1 month intranasal dosing; assay type: in vivo, mouse; conditions: intranasal 100 mg/kg
Method in brief: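 11-month-old WT females given intranasal PBS or test compound at 100 mg/kg for 1 month. Histopathology of heart, hippocampus, lung, liver and kidney. Serum GOT, GGT, ALP, albumin, creatinine and urea reported as mg/dL or IU/L.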

APP/PS1 female mice [8] = experiment: Behavioral tests in 6-month-old females; assay type: in vivo, mouse; conditions: intranasal 50 mg/kg, 1 month
APP/PS1 female mice [9] = experiment: Aβ40 and Aβ42 levels in brain and plasma of 6-month-old females; assay type: in vivo, mouse; conditions: 1 month
Method in brief: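 WT and APP/PS1 females given PBS vehicle or test compound at 50 mg/kg (APP/PS1 only) intranasally, without anaesthesia, by micropipette for 1 month; groups of 5 per arm. Brain Aβ40 and Aβ42 quantified. Mean ± SEM of five to six animals.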

APP/PS1 male mice [10] = experiment: Y-maze test; assay type: in vivo, mouse; conditions: 100 mg/kg, 1 month
Method in brief: (§1)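 Behavioural testing in 10-month-old APP/PS1 and WT littermate males, randomised n = 5 per group. Intranasal PBS or test compound at 100 mg/kg for 1 month. Distance travelled also recorded.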

APP/PS1 male mice [11] = experiment: Novel object recognition test; assay type: in vivo, mouse; conditions: APP/PS1 males, 100 mg/kg, 1 month
Method in brief: as §1

[12] = source not given; cited from earlier work
[13] = N2a-APPswe, 1, 3 and 6 h (Figure S2)
[14] = 6-month-old APP/PS1 females + Iso 50 mg/kg
[15] = 6-month-old APP/PS1 females, 50 mg/kg, vs untreated
[16] = APP/PS1 males, not statistically significant

BACE1 activity (BACE1): inhibited
SMILES: CC=Cc1ccc(O)c(OC)c1 [Iso, 2‐methoxy‐4‐(prop‐1‐en‐1‐yl) phenol]
AKT phosphorylated levels [1]: AKT activation | GSK3β phosphorylated (Ser9) levels [1]: GSK3β inactivation | Nrf2 nuclear levels (Nrf2 in N2a-APPswe cells [2]): significantly increased | Nrf2 activation (ELISA kit) (Nrf2 in N2a-APPswe cells [3]): increased Nrf2 activation | Hmox1 gene expression (reduced in N2a-APPswe) (N2a-APPswe cells; N2a-APPswe, 250 μM, 3 h and 6 h): significantly reverted | Nqo1 gene expression (N2a-APPswe cells; [13]): induced | Sod1 gene expression (N2a-APPswe cells; [13]): induced | HMOX1 protein levels [4]: significant increase | LPS-induced Il-1β gene expression [5]: reduced | LPS-induced Nos2 gene expression [5]: reduced | LPS-triggered nitrite production [6]: significantly decreased | highest nontoxic concentration tested (N2a-wt cells): 250 µM | Nrf2 activation (luciferase induction) [7]: induced Nrf2 activation | LDL cholesterol (WT female mice; 11-month-old WT females): reduction | hippocampus histopathology (WT female mice; WT females): Increased cell activation | kidney histopathology (WT female mice; WT females): cellular eosinophilia and tubular epithelial hypertrophy | liver histopathology (hepatic steatosis seen in VEH) (WT female mice; WT females): also maintained | serum albumin (WT female mice; WT females): no alterations were detected | serum alkaline phosphatase (ALP) (WT female mice; WT females): no alterations were detected | serum creatinine (WT female mice; WT females): no alterations were detected | serum gamma-glutamyl transferase (GGT) (WT female mice; WT females): no alterations were detected | serum glutamic oxaloacetic transaminase (GOT) (WT female mice; WT females): no alterations were detected | serum urea (WT female mice; WT females): no alterations were detected | heart histopathology (WT female mice; WT females, vs VEH): No histopathological changes were observed | behavior (hot plate, open field, fear conditioning) (APP/PS1 female mice [8]): no relevant behavioral alterations were observed | plasma Aβ40 levels (APP/PS1 female mice [9]; [14]): 72.29 ± 7.271 picograms per milliliter | plasma Aβ42 levels (APP/PS1 female mice [9]; [14]): 83.88 ± 9.498 picograms per milliliter | brain Aβ40 levels (APP/PS1 female mice [9]; [15]): decreased | brain Aβ42 levels (APP/PS1 female mice [9]; [15]): decreased | Y-maze entries in the novel arm (APP/PS1 male mice [10]; [16]): reversed this trend | Y-maze time spent in the novel arm (APP/PS1 male mice [10]; [16]): reversed this trend | Y-maze distance traveled (APP/PS1 male mice [10]; males): not affected | percentage of investigations in the novel object (decreased in APP/PS1 VEH) (APP/PS1 male mice [11]): reverted | recognition index (lowered in APP/PS1 VEH) (APP/PS1 male mice [11]): reversed | octanol-water partition coefficient (logP) [12]: 3.04
